Test results as given in PMC8927994 (iScience, 2022).
Where two headings read alike, the source gives them in different places.

Experiments:
SHP2 protein [1] = conditions: esophageal cancer KYSE520 cells; ref Wang et al., 2021; cited from earlier work
SHP2 protein [2] = conditions: acute myeloid leukemia MV4;11 cells; ref Wang et al., 2021; cited from earlier work
SHP1 = SHP1 (Homo sapiens, UniProt P29350); assay: SHP1 enzyme activity assay; assay type: biochemical; conditions: read-out: IC50 SHP1, DiFMUP substrate
Chain of SHP1 (P29350 whole entry): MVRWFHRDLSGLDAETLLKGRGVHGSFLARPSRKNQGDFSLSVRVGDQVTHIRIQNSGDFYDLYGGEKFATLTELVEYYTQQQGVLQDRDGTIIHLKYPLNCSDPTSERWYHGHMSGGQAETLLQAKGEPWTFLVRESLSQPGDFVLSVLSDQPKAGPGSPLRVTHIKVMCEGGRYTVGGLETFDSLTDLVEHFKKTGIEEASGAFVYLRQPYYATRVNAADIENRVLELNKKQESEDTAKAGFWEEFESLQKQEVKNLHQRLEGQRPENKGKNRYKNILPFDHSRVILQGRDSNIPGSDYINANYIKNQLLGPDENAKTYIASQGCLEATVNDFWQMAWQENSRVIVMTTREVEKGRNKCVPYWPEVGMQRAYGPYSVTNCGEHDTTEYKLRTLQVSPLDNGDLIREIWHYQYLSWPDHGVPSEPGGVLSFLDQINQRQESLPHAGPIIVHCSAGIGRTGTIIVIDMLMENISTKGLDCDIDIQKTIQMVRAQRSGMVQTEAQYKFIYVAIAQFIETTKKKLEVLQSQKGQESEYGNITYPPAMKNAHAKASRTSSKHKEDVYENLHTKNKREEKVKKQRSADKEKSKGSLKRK
Method in brief: (§1)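 In-house expressed recombinant enzyme, purified by gel filtration, at the same conditions as the SHP2 assay but without IRS1 activating peptide. Test compound at 0.001–100 μM is preincubated with enzyme for 30–60 min at 25°C. DiFMUP is then added for 30 min at 25°C, and the reaction is quenched with bpV(Phen). Fluorescence is read at ex 340/em 450 nm, and IC50 comes from the dose-response curve.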

PTP1B = molecular target: T1, PTP1B (Homo sapiens, UniProt P18031); assay: PTP1B enzyme activity assay; assay type: biochemical; conditions: read-out: IC50 PTP1B, DiFMUP substrate
T1 sequence (P18031 1-435): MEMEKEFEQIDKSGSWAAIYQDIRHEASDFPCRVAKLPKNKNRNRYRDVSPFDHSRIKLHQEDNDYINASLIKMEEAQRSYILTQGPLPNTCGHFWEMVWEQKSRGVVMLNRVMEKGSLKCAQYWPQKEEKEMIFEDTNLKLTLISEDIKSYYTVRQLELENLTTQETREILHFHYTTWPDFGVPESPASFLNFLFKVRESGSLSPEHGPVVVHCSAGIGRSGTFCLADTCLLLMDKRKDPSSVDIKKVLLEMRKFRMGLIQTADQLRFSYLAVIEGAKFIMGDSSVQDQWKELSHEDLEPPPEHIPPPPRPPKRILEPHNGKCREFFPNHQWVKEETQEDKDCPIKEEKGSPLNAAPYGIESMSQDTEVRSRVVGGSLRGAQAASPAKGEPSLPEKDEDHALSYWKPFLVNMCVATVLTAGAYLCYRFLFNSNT
Method in brief: as §1

[3] = tested on: mouse peritoneal macrophages (PMs); assay: Imiquimod-induced inflammation in peritoneal macrophages; assay type: cell-based
[4] = tested on: bone marrow-derived macrophages (BMDMs); assay: Imiquimod-induced inflammation in bone marrow-derived macrophages; assay type: cell-based, mouse
[5] = tested on: imiquimod-induced psoriasis model mice; assay: IMQ-induced psoriasis-like mouse model; assay type: in vivo
[6] = 10 μM pretreated 3 h, 5 μM IMQ 1 h

IC50 (SHP1) [µM] | IC50 (PTP1B) [µM] | SMILES | reduction of SHP2 protein levels (SHP2 protein [1]) [%] | reduction of SHP2 protein levels (SHP2 protein [2]) [%] | phosphorylation levels of p-IKKα/β and p-p65 (western blot) [3, 6] | gene expression levels of inflammatory factors Il23a, Il22, Il6, Tnfα, Il1b, Ptgs2 (qPCR) ([3]; pretreated 3 h, 5 μM IMQ 6 h) | phosphorylation levels of p-IKKα/β and p-p65 (western blot) [4, 6] | gene expression levels of inflammatory factors Il23a, Il22, Il6, Tnfα, Il1b, Ptgs2 (qPCR) ([4]; pretreated 3 h, 5 μM IMQ 6 h) | infiltration of inflammatory cells (HE staining of skin sections) [5] | proliferation of epidermal cells (HE staining of skin sections) [5]
 |  | Cc1ncsc1-c1ccc([C@H](C)NC(=O)[C@@H]2C[C@@H](O)CN2C(=O)[C@@H](NC(=O)CCCCCCCCN2CCN(C(=O)CCC(=O)Nc3cccc(Sc4ncc(N5CCC(C)(N)CC5)nc4N)c3Cl)CC2)C(C)(C)C)cc1 [SHP2-D26] | > 95 | > 95 |  |  |  |  |  | 
> 100 | > 100 | CC1(N)CCN(c2cnc(-c3cccc(Cl)c3Cl)c(N)n2)CC1 [SHP099] |  |  | inhibited the phosphorylation levels | significantly alleviated | inhibited the phosphorylation levels | significantly alleviated | significantly reduced | effectively inhibit
